In brackets after ≈: the same amount, converted by molar mass. Activity calls are given as the source filed them. The calls are words filed in the database; no cut-off is given here.
Key:
[1] = target: T1, Hyaluronidase (Bos taurus) (UniProt Q8SQG8+Q5E985); assay: Inhibition of bovine testes hyaluronidase at 4200 uM after 30 mins at pH 5 by turbidimetric analysis; type: protein assay
[2] = target: T1, Hyaluronidase (Bos taurus); assay: Inhibition of bovine testes hyaluronidase at 49 uM after 30 mins at pH 5 by turbidimetric analysis; type: protein assay
[3] = target: T1, Hyaluronidase (Bos taurus); assay: Inhibition of bovine testes hyaluronidase at 80 uM after 30 mins at pH 5 by turbidimetric analysis; type: protein assay
[4] = target: T1, Hyaluronidase (Bos taurus); assay: Inhibition of bovine testes hyaluronidase at 3800 uM after 30 mins at pH 5 by turbidimetric analysis; type: protein assay
[5] = Inhibition of Streptococcus agalactiae 4755 hyaluronidase at pH 7.4 after 3 hrs by turbidimetric analysis
Procedure, shortened: (§1)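 Same turbidimetric hyaluronan-lyase assay at pH 7.4 (citrate–phosphate/NaCl): SagHyal4755 2.9 ng, hyaluronan (2 mg/ml stock), BSA, 3.8% DMSO final, 3 h at 37 °C. CTAB (2.5%, in 0.5 M NaOH) precipitation, 20 min at 25 °C, A600. Activity scaled between no-inhibitor and no-enzyme samples.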

[6] = target: T1, Hyaluronidase (Bos taurus); assay: Inhibition of bovine testes hyaluronidase at 380 uM after 30 mins at pH 5 by turbidimetric analysis; type: protein assay
[7] = target: T1, Hyaluronidase (Bos taurus); assay: Inhibition of bovine testes hyaluronidase at 170 uM after 30 mins at pH 5 by turbidimetric analysis; type: protein assay
[8] = target: T1, Hyaluronidase (Bos taurus); assay: Inhibition of bovine testes hyaluronidase at 150 uM after 30 mins at pH 5 by turbidimetric analysis; type: protein assay
[9] = target: T1, Hyaluronidase (Bos taurus); assay: Inhibition of bovine testes hyaluronidase at 200 uM after 30 mins at pH 5 by turbidimetric analysis; type: protein assay
[10] = system: Streptococcus agalactiae; assay: Inhibition of Streptococcus agalactiae 4755 hyaluronidase at 2000 uM after 30 mins at pH 5.0 by turbidimetric analysis
Procedure, shortened: (§2)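 SagHyal4755 (2.9 ng) with BSA and hyaluronan (2 mg/ml stock) in citrate–phosphate/NaCl buffer pH 5.0, 3.8% DMSO final, 30 min at 37 °C. Stopped by alkaline 2.5% CTAB, then 20 min at 25 °C. Residual-substrate turbidity read at 600 nm; no-inhibitor sample = 100%, no-enzyme sample = 0% activity. Enzyme-free compound controls were run.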

[11] = target: T1, Hyaluronidase (Bos taurus); assay: Inhibition of bovine testes hyaluronidase at 100 uM after 30 mins at pH 5 by turbidimetric analysis; type: protein assay
[12] = target: T1, Hyaluronidase (Bos taurus); assay: Inhibition of bovine testes hyaluronidase at 190 uM after 30 mins at pH 5 by turbidimetric analysis; type: protein assay
[13] = target: T1, Hyaluronidase (Bos taurus); assay: Inhibition of bovine testes hyaluronidase at 460 uM after 30 mins at pH 5 by turbidimetric analysis; type: protein assay
[14] = target: T1, Hyaluronidase (Bos taurus); assay: Inhibition of bovine testes hyaluronidase at 180 uM after 30 mins at pH 5 by turbidimetric analysis; type: protein assay
[15] = target: T1, Hyaluronidase (Bos taurus); assay: Inhibition of bovine testes hyaluronidase at 400 uM after 30 mins at pH 5 by turbidimetric analysis; type: protein assay
[16] = target: T1, Hyaluronidase (Bos taurus); assay: Inhibition of bovine testes hyaluronidase at 130 uM after 30 mins at pH 5 by turbidimetric analysis; type: protein assay
[17] = Aqueous solubility of the compound in water; type: physicochemical
Procedure, shortened: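 Turbidity at 600 nm of test compound in DMSO added to citrate–phosphate buffer (pH 5 and pH 7.4), water and BSA (0.2 mg/ml stock), at various concentrations, read against a water reference. Enzyme testing used only concentrations showing no turbidity.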

[18] = target: T1, Hyaluronidase (Bos taurus); assay: Inhibition of bovine testes hyaluronidase at 2000 uM after 30 mins at pH 5 by turbidimetric analysis; type: protein assay
[19] = target: T1, Hyaluronidase (Bos taurus); assay: Inhibition of bovine testes hyaluronidase at 63 uM after 30 mins at pH 5 by turbidimetric analysis; type: protein assay
[20] = system: Streptococcus agalactiae; assay: Inhibition of Streptococcus agalactiae 4755 hyaluronidase at 200 uM after 3 hrs at pH 7.4 by turbidimetric analysis; procedure, shortened: as §1
[21] = system: Streptococcus agalactiae; assay: Inhibition of Streptococcus agalactiae 4755 hyaluronidase at 80 uM after 30 mins at pH 5.0 by turbidimetric analysis; procedure, shortened: as §2
[22] = Inhibition of Streptococcus agalactiae 4755 hyaluronidase at pH 5.0 after 30 mins by turbidimetric analysis; procedure, shortened: as §2
[23] = system: Streptococcus agalactiae; assay: Inhibition of Streptococcus agalactiae 4755 hyaluronidase at 2000 uM after 3 hrs at pH 7.4 by turbidimetric analysis; procedure, shortened: as §1
[24] = system: Streptococcus agalactiae; assay: Inhibition of Streptococcus agalactiae 4755 hyaluronidase at 63 uM after 30 mins at pH 5.0 by turbidimetric analysis; procedure, shortened: as §2
[25] = system: Streptococcus agalactiae; assay: Inhibition of Streptococcus agalactiae 4755 hyaluronidase at 130 uM after 30 mins at pH 5.0 by turbidimetric analysis; procedure, shortened: as §2
[26] = system: Streptococcus agalactiae; assay: Inhibition of Streptococcus agalactiae 4755 hyaluronidase at 4200 uM after 30 mins at pH 5.0 by turbidimetric analysis; procedure, shortened: as §2
[27] = system: Streptococcus agalactiae; assay: Inhibition of Streptococcus agalactiae 4755 hyaluronidase at 4200 uM after 3 hrs at pH 7.4 by turbidimetric analysis; procedure, shortened: as §1

T1 sequence (Q5E985 whole entry, looked up): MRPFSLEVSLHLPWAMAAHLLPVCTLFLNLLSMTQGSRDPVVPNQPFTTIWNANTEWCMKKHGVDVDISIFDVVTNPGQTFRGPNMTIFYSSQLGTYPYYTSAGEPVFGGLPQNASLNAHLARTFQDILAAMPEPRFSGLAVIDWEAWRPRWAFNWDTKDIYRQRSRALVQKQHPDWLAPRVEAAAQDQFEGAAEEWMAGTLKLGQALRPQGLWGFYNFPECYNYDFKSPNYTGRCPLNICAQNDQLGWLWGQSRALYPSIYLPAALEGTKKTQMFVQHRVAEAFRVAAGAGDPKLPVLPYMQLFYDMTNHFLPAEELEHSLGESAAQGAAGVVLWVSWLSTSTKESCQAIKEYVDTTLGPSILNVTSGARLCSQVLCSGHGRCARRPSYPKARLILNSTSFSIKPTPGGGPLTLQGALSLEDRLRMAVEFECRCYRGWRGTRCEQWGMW
T1 sequence (Q8SQG8 whole entry, looked up): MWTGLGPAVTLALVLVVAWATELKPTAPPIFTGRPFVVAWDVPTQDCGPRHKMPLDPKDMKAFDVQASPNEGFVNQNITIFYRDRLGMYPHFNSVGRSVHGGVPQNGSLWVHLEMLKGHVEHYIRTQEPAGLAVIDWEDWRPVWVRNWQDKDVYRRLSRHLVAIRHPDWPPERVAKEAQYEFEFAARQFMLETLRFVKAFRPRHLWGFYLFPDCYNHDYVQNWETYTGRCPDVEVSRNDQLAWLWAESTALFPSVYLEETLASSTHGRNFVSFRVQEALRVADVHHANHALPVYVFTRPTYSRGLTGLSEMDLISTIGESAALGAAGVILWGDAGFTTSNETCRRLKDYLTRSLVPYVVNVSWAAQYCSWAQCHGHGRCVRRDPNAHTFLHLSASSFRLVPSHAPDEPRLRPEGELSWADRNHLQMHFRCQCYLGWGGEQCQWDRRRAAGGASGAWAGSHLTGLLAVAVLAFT

| inhibition [1] | inhibition [2] | inhibition [3] | inhibition [4] | IC50 [5] | inhibition [6] | inhibition [7] | inhibition [8] | inhibition [9] | inhibition [11] | inhibition [12] | inhibition [13] | inhibition [14] | inhibition [15] | inhibition [16] | solubility [17] | inhibition [18] | inhibition [19] | SMILES | also measured |
| --- | --- | --- | --- | --- | --- | --- | --- | --- | --- | --- | --- | --- | --- | --- | --- | --- | --- | --- | --- |
| inactive | inactive | inactive | inactive | 1470 µM | inactive | inactive | inactive | inactive | inactive | inactive | inactive | inactive | inactive | inactive | 2000 µM (≈ 354 µg/mL) | inactive | inactive | CC(=O)n1c(=O)oc2ccccc21 | inhibition [10]: inactive |
| inactive | inactive | inactive | inactive | – | inactive | inactive | inactive | inactive | inactive | inactive | inactive | inactive | inactive | inactive | 80 µM (≈ 22.5 µg/mL) | inactive | inactive | O=C(/C=C/c1ccccc1)n1c(=S)oc2ccccc21 | inhibition [20]: 36%; inhibition [21]: 9% |
| inactive | inactive | inactive | inactive | – | inactive | inactive | inactive | inactive | inactive | inactive | inactive | inactive | inactive | inactive | – | inactive | inactive | COC(=O)c1ccc2oc(=S)[nH]c2c1 | IC50 [22]: 1.3 mM; inhibition [23]: 27% |
| inactive | inactive | inactive | inactive | 17 µM | inactive | inactive | inactive | inactive | inactive | inactive | inactive | inactive | inactive | inactive | 63 µM (≈ 24.5 µg/mL) | inactive | inactive | CCCCCCCCCCCCCCCC(=O)n1c(=S)oc2ccccc21 | inhibition [24]: 23% |
| inactive | inactive | inactive | inactive | 29 µM | inactive | inactive | inactive | inactive | inactive | inactive | inactive | inactive | inactive | inactive | 130 µM (≈ 32.4 µg/mL) | inactive | inactive | CCCCCC(=O)n1c(=S)oc2ccccc21 | inhibition [25]: 51% |
| inactive | inactive | inactive | inactive | – | inactive | inactive | inactive | inactive | inactive | inactive | inactive | inactive | inactive | inactive | 4200 µM (≈ 749 µg/mL) | inactive | inactive | CCn1c(S)nc2ccccc21 | inhibition [26]: 19%; inhibition [27]: 28% |

From ChEMBL document CHEMBL1817567, “Design of benzimidazole- and benzoxazole-2-thione derivatives as inhibitors of bacterial hyaluronan lyase” (Eur J Med Chem, 2011)
